The source of these data is ChEMBL document CHEMBL4311956, “A Qualified Success: Discovery of a New Series of ATAD2 Bromodomain Inhibitors with a Novel Binding Mode Using High-Throughput Screening and Hit Qualification” (J Med Chem, 2019).

In test [1] the target is Nucleosome-remodeling factor subunit BPTF (Homo sapiens, UniProt Q12830). In words: Inhibition of BPTF (unknown origin) by TR-FRET assay.
For test [2], the species on record is Homo sapiens. In words: Selectivity ratio, ratio of displacement of Alexa Fluor 647 labelled ligand from His6-tagged BRD4 BD1 (1 to 477 residues)/BD2 Y390A mutant (unknown origin) to displacement of SGRG-K(Ac)-GG-K(Ac)-GLG-K(Ac)-GGAKRHRKV-biotin) from His6/FLAG-tagged TEV fused ATAD2 bromodomain (981 to 1121 residues) expressed in Escherichia coli BL21(DE3) cells.

The species named for test [3] is Homo sapiens. In words: Selectivity ratio, ratio of displacement of Alexa Fluor 647 labelled ligand from His6-tagged BRD4 BD2 (1 to 477 residues)/BD1 Y97A mutant (unknown origin) to displacement of SGRG-K(Ac)-GG-K(Ac)-GLG-K(Ac)-GGAKRHRKV-biotin) from His6/FLAG-tagged TEV fused ATAD2 bromodomain (981 to 1121 residues) expressed in Escherichia coli BL21(DE3) cells.

In test [4] the target is T1, ATPase family AAA domain-containing protein 2 (Homo sapiens, UniProt Q6PL18).
T1 sequence (Q6PL18 whole entry): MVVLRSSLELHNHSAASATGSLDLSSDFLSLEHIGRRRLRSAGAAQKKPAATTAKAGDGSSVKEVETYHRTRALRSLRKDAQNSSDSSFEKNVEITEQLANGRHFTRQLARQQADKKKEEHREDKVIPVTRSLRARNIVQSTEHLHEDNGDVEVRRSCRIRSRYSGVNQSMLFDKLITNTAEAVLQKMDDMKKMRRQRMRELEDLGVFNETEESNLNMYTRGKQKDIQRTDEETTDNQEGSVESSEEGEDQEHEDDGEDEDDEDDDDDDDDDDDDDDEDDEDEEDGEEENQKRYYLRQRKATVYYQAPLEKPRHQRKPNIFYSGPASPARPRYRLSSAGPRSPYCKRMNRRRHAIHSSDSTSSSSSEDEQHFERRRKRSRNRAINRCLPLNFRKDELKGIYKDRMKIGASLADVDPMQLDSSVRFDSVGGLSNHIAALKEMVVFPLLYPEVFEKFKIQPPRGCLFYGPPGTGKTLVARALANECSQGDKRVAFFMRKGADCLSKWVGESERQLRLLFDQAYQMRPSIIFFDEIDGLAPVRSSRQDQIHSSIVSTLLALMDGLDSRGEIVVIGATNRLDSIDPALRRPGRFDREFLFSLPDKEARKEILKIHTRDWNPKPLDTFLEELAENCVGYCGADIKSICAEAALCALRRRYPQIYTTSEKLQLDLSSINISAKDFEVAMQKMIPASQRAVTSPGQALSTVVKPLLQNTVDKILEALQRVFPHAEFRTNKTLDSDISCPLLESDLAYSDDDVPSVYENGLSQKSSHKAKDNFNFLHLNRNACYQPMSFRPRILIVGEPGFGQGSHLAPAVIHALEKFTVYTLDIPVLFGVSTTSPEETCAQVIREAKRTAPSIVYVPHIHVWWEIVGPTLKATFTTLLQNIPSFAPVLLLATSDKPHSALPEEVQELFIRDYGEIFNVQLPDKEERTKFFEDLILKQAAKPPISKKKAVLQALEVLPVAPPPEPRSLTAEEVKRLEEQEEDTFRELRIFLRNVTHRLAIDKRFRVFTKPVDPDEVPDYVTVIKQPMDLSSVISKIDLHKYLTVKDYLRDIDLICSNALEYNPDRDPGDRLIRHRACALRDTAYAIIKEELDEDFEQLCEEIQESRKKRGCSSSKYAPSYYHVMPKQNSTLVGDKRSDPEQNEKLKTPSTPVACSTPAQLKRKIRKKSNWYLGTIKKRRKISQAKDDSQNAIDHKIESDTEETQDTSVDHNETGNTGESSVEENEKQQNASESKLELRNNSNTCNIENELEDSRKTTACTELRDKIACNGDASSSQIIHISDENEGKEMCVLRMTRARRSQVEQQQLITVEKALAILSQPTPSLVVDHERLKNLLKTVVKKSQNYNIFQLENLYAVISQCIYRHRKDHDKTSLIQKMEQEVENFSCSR
In words: Inhibition of ATAD2 bromodomain in human HUT78 chromatin lysate after 2 hrs by bromosphere competition binding assay. In outline: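 Bromosphere chemoproteomic assay. Measures competitive inhibition of binding of endogenous full-length ATAD2 from Hut-78 cells.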

The target in test [5] is Bromodomain-containing protein 2 (Homo sapiens, UniProt P25440, Y113A). In words: Displacement of Alexa Fluor 647 labelled ligand from His6-tagged BRD2 BD2 (1 to 473 residues)/BD1 Y113A mutant (unknown origin) after 30 mins by TR-FRET assay. In outline:
(§1)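 BET selectivity by TR-FRET fluoroligand displacement. Uses tandem BET bromodomain constructs carrying a mutation in the non-assayed bromodomain.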

In test [6] the target is Bromodomain-containing protein 3 (Homo sapiens, UniProt Q15059, Y73A). In words: Displacement of Alexa Fluor 647 labelled ligand from His6-tagged BRD3 BD2(1 to 435 residues)/BD1 Y73A mutant (unknown origin) after 30 mins by TR-FRET assay. In outline:
as §1

The target in test [7] is Bromodomain and PHD finger-containing protein 3 (Homo sapiens, UniProt Q9ULD4). In words: Inhibition of BRPF3 (unknown origin) by TR-FRET assay.
Chain of Bromodomain and PHD finger-containing protein 3 (Q9ULD4 whole entry): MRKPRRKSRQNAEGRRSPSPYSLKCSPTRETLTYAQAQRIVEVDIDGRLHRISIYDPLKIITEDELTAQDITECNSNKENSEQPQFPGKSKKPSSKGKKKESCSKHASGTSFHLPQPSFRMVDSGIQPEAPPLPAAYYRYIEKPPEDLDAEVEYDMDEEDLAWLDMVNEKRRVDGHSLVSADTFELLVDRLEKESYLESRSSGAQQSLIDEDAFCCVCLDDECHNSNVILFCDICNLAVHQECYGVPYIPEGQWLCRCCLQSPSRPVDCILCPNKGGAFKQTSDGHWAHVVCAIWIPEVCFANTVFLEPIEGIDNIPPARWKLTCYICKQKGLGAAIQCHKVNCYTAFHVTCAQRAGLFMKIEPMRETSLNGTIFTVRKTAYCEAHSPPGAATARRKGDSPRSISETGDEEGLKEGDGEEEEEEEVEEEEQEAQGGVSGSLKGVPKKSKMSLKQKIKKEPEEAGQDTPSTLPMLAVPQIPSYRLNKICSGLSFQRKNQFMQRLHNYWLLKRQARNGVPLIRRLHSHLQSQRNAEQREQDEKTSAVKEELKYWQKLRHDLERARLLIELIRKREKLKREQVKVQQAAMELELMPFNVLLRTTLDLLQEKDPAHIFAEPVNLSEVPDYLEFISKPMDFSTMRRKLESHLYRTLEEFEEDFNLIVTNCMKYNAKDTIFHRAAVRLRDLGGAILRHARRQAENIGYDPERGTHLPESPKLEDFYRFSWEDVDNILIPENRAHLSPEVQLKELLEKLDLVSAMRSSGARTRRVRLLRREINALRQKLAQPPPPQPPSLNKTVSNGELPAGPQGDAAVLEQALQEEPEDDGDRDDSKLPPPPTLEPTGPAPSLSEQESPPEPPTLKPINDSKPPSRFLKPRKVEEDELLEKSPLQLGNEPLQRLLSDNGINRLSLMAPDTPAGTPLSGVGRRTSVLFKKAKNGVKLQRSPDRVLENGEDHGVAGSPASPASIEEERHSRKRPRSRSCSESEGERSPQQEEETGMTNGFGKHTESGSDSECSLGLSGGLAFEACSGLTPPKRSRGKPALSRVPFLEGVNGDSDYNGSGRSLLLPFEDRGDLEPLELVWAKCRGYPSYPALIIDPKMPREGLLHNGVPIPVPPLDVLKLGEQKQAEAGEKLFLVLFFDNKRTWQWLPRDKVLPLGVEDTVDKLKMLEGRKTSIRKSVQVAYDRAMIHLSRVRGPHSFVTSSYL
In test [8] the target is Transcription initiation factor TFIID subunit 1 (Homo sapiens, UniProt P21675). In words: Inhibition of TAF1 BD2 (unknown origin) by TR-FRET assay.
Chain of Transcription initiation factor TFIID subunit 1 (P21675 whole entry, the tested form may be a part): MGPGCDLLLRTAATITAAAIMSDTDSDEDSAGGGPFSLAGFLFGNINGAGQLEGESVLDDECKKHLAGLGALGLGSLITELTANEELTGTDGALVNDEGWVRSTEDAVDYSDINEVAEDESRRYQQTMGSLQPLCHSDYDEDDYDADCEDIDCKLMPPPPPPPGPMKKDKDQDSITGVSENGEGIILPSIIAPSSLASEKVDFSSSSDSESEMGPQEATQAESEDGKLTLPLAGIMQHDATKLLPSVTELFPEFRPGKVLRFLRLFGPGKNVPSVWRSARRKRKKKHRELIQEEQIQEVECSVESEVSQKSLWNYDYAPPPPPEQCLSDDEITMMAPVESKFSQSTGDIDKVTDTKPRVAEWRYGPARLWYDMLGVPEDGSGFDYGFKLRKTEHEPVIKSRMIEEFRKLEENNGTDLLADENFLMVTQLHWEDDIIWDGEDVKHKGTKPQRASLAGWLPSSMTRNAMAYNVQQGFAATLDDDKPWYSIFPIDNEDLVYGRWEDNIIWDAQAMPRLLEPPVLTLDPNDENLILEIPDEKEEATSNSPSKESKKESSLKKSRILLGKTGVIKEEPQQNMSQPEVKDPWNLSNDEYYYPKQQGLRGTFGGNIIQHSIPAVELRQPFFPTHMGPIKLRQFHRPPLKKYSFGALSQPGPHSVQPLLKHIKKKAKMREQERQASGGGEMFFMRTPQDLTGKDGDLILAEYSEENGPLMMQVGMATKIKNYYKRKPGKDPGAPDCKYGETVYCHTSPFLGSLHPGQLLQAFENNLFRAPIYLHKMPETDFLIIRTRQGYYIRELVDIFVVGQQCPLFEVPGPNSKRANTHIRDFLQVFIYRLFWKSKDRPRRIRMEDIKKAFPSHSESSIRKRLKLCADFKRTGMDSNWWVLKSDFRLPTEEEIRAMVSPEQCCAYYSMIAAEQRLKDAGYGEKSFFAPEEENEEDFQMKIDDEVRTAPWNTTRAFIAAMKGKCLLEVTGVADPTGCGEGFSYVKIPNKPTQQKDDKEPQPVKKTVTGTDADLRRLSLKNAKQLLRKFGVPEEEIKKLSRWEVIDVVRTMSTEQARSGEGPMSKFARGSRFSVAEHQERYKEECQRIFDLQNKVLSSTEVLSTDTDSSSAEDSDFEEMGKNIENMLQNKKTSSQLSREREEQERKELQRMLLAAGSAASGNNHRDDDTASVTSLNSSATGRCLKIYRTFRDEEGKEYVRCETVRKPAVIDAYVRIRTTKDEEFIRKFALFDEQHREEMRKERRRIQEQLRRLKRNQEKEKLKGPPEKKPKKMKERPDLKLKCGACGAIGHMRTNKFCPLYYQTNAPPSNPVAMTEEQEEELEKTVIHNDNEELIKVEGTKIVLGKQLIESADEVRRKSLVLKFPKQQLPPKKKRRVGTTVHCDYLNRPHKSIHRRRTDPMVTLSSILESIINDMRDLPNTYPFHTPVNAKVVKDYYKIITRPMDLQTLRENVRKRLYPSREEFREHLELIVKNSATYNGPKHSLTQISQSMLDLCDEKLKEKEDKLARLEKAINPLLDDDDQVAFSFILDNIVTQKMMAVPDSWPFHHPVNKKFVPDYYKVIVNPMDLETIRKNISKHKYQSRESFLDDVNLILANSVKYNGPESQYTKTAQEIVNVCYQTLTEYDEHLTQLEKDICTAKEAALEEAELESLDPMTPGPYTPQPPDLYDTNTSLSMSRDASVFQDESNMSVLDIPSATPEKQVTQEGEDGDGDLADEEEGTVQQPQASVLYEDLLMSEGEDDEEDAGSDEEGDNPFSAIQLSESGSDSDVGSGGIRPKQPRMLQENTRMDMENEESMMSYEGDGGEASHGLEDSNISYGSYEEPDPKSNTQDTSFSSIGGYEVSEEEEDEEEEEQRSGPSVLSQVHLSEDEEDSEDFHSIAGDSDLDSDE
The species entered for test [9] is Homo sapiens. In words: Selectivity ratio, ratio of inhibition of BRPF3 (unknown origin) to displacement of SGRG-K(Ac)-GG-K(Ac)-GLG-K(Ac)-GGAKRHRKV-biotin) from His6/FLAG-tagged TEV fused ATAD2 bromodomain (981 to 1121 residues) expressed in Escherichia coli BL21(DE3) cells.
Test [10] is filed under the species Homo sapiens. In words: Selectivity ratio, ratio of inhibition of TAF1 BD2 (unknown origin) to displacement of SGRG-K(Ac)-GG-K(Ac)-GLG-K(Ac)-GGAKRHRKV-biotin) from His6/FLAG-tagged TEV fused ATAD2 bromodomain (981 to 1121 residues) expressed in Escherichia coli BL21(DE3) cells.
The species entered for test [11] is Homo sapiens. In words: Selectivity ratio, ratio of inhibition of CECR2 (unknown origin) to Displacement of biotinylated H4 peptide from ATAD2B bromodomain (unknown origin) by TR-FRET assay.
The species named for test [12] is Homo sapiens. In words: Selectivity ratio, ratio of inhibition of BRPF3 (unknown origin) to Displacement of biotinylated H4 peptide from ATAD2B bromodomain (unknown origin) by TR-FRET assay.

Chain of Bromodomain-containing protein 3 (Q15059 2-726 Y73A limits assumed): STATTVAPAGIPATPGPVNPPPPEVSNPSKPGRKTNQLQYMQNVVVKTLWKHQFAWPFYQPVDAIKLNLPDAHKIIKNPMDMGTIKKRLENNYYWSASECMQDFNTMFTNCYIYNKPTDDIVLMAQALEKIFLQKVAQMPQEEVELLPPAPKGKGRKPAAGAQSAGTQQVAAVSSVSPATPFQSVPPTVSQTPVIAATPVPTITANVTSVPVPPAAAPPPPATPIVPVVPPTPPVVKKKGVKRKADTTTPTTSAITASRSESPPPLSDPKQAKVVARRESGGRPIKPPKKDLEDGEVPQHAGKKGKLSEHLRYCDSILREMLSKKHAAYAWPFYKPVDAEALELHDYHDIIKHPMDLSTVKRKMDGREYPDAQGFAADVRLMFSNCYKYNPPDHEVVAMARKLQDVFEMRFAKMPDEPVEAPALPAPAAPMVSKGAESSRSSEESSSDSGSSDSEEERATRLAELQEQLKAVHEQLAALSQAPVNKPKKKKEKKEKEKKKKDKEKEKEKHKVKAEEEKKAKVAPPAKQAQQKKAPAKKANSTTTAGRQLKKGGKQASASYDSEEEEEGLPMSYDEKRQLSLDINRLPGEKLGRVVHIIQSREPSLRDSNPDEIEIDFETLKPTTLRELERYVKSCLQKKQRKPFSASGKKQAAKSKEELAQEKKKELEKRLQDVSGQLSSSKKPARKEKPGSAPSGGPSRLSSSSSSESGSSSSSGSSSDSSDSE
Chain of Bromodomain-containing protein 2 (P25440 whole entry Y113A, the tested form may be a part): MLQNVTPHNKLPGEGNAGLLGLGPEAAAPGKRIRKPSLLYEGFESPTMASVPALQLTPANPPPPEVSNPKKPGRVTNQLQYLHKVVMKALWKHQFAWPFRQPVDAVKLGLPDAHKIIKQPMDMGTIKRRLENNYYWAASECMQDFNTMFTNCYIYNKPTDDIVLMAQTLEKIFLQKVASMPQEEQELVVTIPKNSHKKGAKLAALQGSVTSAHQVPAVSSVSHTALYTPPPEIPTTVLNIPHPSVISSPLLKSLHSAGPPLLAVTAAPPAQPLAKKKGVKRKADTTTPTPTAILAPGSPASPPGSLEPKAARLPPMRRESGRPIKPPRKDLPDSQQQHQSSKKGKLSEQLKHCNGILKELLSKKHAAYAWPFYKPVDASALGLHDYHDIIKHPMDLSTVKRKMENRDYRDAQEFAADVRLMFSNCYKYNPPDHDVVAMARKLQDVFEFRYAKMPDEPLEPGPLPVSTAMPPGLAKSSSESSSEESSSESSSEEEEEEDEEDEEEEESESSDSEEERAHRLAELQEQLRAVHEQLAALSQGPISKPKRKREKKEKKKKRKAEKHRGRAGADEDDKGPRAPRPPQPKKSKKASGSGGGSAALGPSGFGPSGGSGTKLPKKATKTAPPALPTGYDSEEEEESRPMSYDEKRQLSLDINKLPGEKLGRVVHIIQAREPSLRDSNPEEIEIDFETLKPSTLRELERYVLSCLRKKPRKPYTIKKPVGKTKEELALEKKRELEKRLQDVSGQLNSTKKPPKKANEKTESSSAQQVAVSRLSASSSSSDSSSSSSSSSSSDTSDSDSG

As for `CC1(C2CC2)NC(=O)N(CC(=O)Nc2ccc(Br)c(S(=O)(=O)N3CCCCC3)c2)C1=O` (racemic), the IC50 was 63.1 µM in test [1]; 3.98 µM in test [4]; 20 µM in test [5]; 31.6 µM in test [6]; 10 µM in test [7]; 3.98 µM in test [8]. Besides, the Selectivity ratio was over 100 in the test listed under Homo sapiens [2]; 60 in the test filed under Homo sapiens [3]; over 10 in the test filed under Homo sapiens [9]; over 10 in the test listed under Homo sapiens [10]; over 10 in the test listed under Homo sapiens [11]; over 10 in the test filed under Homo sapiens [12].
